Laboratory results from ChEMBL document CHEMBL1125042, “Hypolipidemic activity of rifamycin derivatives” (J Med Chem, 1990).
Converted amounts (≈) assume the structure as drawn.

Experiments:
Rattus norvegicus [1] = assay: Compound was tested for hypolipidemic activity in male rats, cholesterol was determined in serum at 100 mg/kg; assay type: functional
Summary of the method: (§1)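 Male Wistar rats (200–230 g), eight per group, were dosed orally in PEG 400 at 8 a.m. for 4 days, plus a second dose at 4 p.m. on day 4. Rats were fasted 16 h and killed 16 h after the last dose. Sera from pairs of rats were pooled. LDL (up to 1.040 g/cm³) was separated by ultracentrifugation and the HDL infranatant taken. Cholesterol was measured enzymatically. Results are % versus vehicle control, mean ± SEM of four pools, Student's t test.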

Rattus norvegicus [2] = assay: Hypolipidemic activity was determined in male rats, and high-density lipoprotein level was determined at 100 mg/kg; assay type: functional; summary of the method: as §1
Rattus norvegicus [3] = assay: Hypolipidemic activity was determined in male rats, and low-density lipoprotein level was determined at 100 mg/kg; assay type: functional; summary of the method: as §1
Staphylococcus aureus = assay: Antibacterial activity against Staphylococcus aureus 10B; assay type: functional
Summary of the method: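 Agar dilution on DST agar with 2-fold drug dilutions. Inoculum of 10⁴ viable S. aureus 10B was taken from liquid-nitrogen stock, thawed 30 min and not subcultured. It was applied by multipoint replicator and incubated overnight at 37 °C. MIC is the lowest concentration inhibiting growth relative to control cultures.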

Rattus norvegicus [4] = assay: Tested for hypolipidemic activity in male rats, cholesterol was determined in serum at 10 mg/kg; assay type: functional
Summary of the method: (§2)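 Groups of eight male Wistar rats (200–230 g) dosed orally in PEG 400, either daily for 7 days (killed 24 h after the last dose) or for 4 days with a second dose on day 4 (killed 16 h later). Fasted 16 h. Paired sera pooled, lipoproteins separated by ultracentrifugation (1.006 and 1.040 g/cm³), HDL taken as the infranatant. Cholesterol measured enzymatically; % vs vehicle, mean ± SEM of four pools.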

Rattus norvegicus [5] = assay: Tested for hypolipidemic activity in male rats, cholesterol was determined in serum at 20 mg/kg; assay type: functional; summary of the method: as §2
Rattus norvegicus [6] = assay: Hypolipidemic activity was determined in male rats, and high-density lipoprotein level was determined at 10 mg/kg; assay type: functional; summary of the method: as §1
Rattus norvegicus [7] = assay: Hypolipidemic activity was determined in male rats, and high-density lipoprotein level was determined at 20 mg/kg; assay type: functional; summary of the method: as §1
Rattus norvegicus [8] = assay: Hypolipidemic activity was determined in male rats, and low-density lipoprotein level was determined at 10 mg/kg; assay type: functional; summary of the method: as §1
Rattus norvegicus [9] = assay: Hypolipidemic activity was determined in male rats, and low-density lipoprotein level was determined at 20 mg/kg; assay type: functional; summary of the method: as §1
[10] = Inhibitory activity against RNA polymerase was determined; design: species or system Escherichia coli
Summary of the method: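 E. coli DNA-dependent RNA polymerase inhibition measured in vitro on ether-extracted, permeabilized E. coli cells.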

Rattus norvegicus [11] = assay: Hypolipidemic activity was determined by measuring the % serum HDL in hypercholesterolemic RICO rat at a dose of 10 mg/kg; assay type: functional, organism-based; design: dose 10 mg/kg
Summary of the method: (§3)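 Genetically hypercholesterolemic RICO rats (Tif:RAI,f,SPF) were dosed orally for 7 days. Sera were collected after a 16 h fast and pooled in pairs. LDL (1.006–1.040 g/cm³) and HDL infranatant were separated by ultracentrifugation. Cholesterol and triglycerides were measured enzymatically. Results are % change versus vehicle control, mean ± SEM of four pools.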

Rattus norvegicus [12] = assay: Hypolipidemic activity was determined by measuring the % serum HDL in hypercholesterolemic RICO rat at a dose of 3 mg/kg; assay type: functional, organism-based; design: dose 3 mg/kg; summary of the method: as §3
Rattus norvegicus [13] = assay: Hypolipidemic activity was determined by measuring the % serum HDL in hypercholesterolemic RICO rat at a dose of 30 mg/kg; assay type: functional, organism-based; design: dose 30 mg/kg; summary of the method: as §3
Rattus norvegicus [14] = assay: Hypolipidemic activity was determined by measuring the % serum HDL in normal rat at a dose of 1 mg/kg; assay type: functional, organism-based; design: dose 1 mg/kg
Summary of the method: (§4)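 Normal male Wistar rats (200–230 g), eight per group, were dosed orally in PEG 400 once daily for 7 days. They were fasted 16 h and killed 24 h after the last dose. Serum from pairs was pooled and LDL/HDL fractions were ultracentrifuged. Cholesterol and triglycerides were measured enzymatically. Results are % versus vehicle control, mean ± SEM of four pools, Student's t test.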

Rattus norvegicus [15] = assay: Hypolipidemic activity was determined by measuring the % serum HDL in normal rat at a dose of 3 mg/kg; assay type: functional, organism-based; design: dose 3 mg/kg; summary of the method: as §4
Rattus norvegicus [16] = assay: Hypolipidemic activity was determined by measuring the % serum HDL in normal rat at a dose of 30 mg/kg; assay type: functional, organism-based; design: dose 30 mg/kg; summary of the method: as §4
Rattus norvegicus [17] = assay: Hypolipidemic activity was determined by measuring the % serum cholesterol in hypercholesterolemic RICO rat at a dose of 10 mg/kg; assay type: functional, organism-based; design: dose 10 mg/kg; summary of the method: as §3
Rattus norvegicus [18] = assay: Hypolipidemic activity was determined by measuring the % serum cholesterol in hypercholesterolemic RICO rat at a dose of 3 mg/kg; assay type: functional, organism-based; design: dose 3 mg/kg; summary of the method: as §3
Rattus norvegicus [19] = assay: Hypolipidemic activity was determined by measuring the % serum cholesterol in hypercholesterolemic RICO rat at a dose of 30 mg/kg; assay type: functional, organism-based; design: dose 30 mg/kg; summary of the method: as §3
Rattus norvegicus [20] = assay: Hypolipidemic activity was determined by measuring the % serum cholesterol in normal rat at a dose of 1 mg/kg; assay type: functional, organism-based; design: dose 1 mg/kg; summary of the method: as §4
Rattus norvegicus [21] = assay: Hypolipidemic activity was determined by measuring the % serum cholesterol in normal rat at a dose of 10 mg/kg; assay type: functional, organism-based; design: dose 10 mg/kg; summary of the method: as §4
Rattus norvegicus [22] = assay: Hypolipidemic activity was determined by measuring the % serum cholesterol in normal rat at a dose of 3 mg/kg; assay type: functional, organism-based; design: dose 3 mg/kg; summary of the method: as §4
Rattus norvegicus [23] = assay: Hypolipidemic activity was determined by measuring the % serum cholesterol in normal rat at a dose of 30 mg/kg; assay type: functional, organism-based; design: dose 30 mg/kg; summary of the method: as §4
Rattus norvegicus [24] = assay: Hypolipidemic activity was determined by measuring the % serum LDL-cholesterol in hypercholesterolemic RICO rat at a dose of 10 mg/kg; assay type: functional, organism-based; design: dose 10 mg/kg; summary of the method: as §3
Rattus norvegicus [25] = assay: Hypolipidemic activity was determined by measuring the % serum LDL-cholesterol in hypercholesterolemic RICO rat at a dose of 3 mg/kg; assay type: functional, organism-based; design: dose 3 mg/kg; summary of the method: as §3
Rattus norvegicus [26] = assay: Hypolipidemic activity was determined by measuring the % serum LDL-cholesterol in hypercholesterolemic RICO rat at a dose of 30 mg/kg; assay type: functional, organism-based; design: dose 30 mg/kg; summary of the method: as §3
Rattus norvegicus [27] = assay: Hypolipidemic activity was determined by measuring the % serum LDL in normal rat at a dose of 1 mg/kg; assay type: functional, organism-based; design: dose 1 mg/kg; summary of the method: as §4
Rattus norvegicus [28] = assay: Hypolipidemic activity was determined by measuring the % serum LDL in normal rat at a dose of 10 mg/kg; assay type: functional, organism-based; design: dose 10 mg/kg; summary of the method: as §4
Rattus norvegicus [29] = assay: Hypolipidemic activity was determined by measuring the % serum LDL in normal rat at a dose of 3 mg/kg; assay type: functional, organism-based; design: dose 3 mg/kg; summary of the method: as §4
Rattus norvegicus [30] = assay: Hypolipidemic activity was determined by measuring the % serum LDL in normal rat at a dose of 30 mg/kg; assay type: functional, organism-based; design: dose 30 mg/kg; summary of the method: as §4
Rattus norvegicus [31] = assay: Hypolipidemic activity was determined by measuring the % serum triglycerides in normal rat at a dose of 3 mg/kg; assay type: functional, organism-based; design: dose 3 mg/kg; summary of the method: as §4
Rattus norvegicus [32] = assay: Hypolipidemic activity was determined by measuring the % serum triglycerides in normal rat at a dose of 30 mg/kg; assay type: functional, organism-based; design: dose 30 mg/kg; summary of the method: as §4
Rattus norvegicus [33] = assay: Hypolipidemic activity was determined by measuring the % serum triglycerides in hypercholesterolemic RICO rat at a dose of 10 mg/kg; assay type: functional, organism-based; design: dose 10 mg/kg; summary of the method: as §3
Rattus norvegicus [34] = assay: Hypolipidemic activity was determined by measuring the % serum triglycerides in hypercholesterolemic RICO rat at a dose of 3 mg/kg; assay type: functional, organism-based; design: dose 3 mg/kg; summary of the method: as §3
Rattus norvegicus [35] = assay: Hypolipidemic activity was determined by measuring the % serum triglycerides in hypercholesterolemic RICO rat at a dose of 30 mg/kg; assay type: functional, organism-based; design: dose 30 mg/kg; summary of the method: as §3
Rattus norvegicus [36] = assay: Hypolipidemic activity was determined by measuring the % serum triglycerides in normal rat at a dose of 1 mg/kg; assay type: functional, organism-based; design: dose 1 mg/kg; summary of the method: as §4
Rattus norvegicus [37] = assay: Hypolipidemic activity was determined by measuring the % serum triglycerides in normal rat at a dose of 10 mg/kg; assay type: functional, organism-based; design: dose 10 mg/kg; summary of the method: as §4
Rattus norvegicus [38] = assay: Hypolipidemic activity was determined by measuring the % serum HDL in normal rat at a dose of 10 mg/kg; assay type: functional, organism-based; design: dose 10 mg/kg; summary of the method: as §4
Rattus norvegicus [39] = assay: Hypolipidemic activity was determined in male rats, cholesterol was determined in high-density lipoproteins at 100 mg/kg; assay type: functional, organism-based; design: dose 100 mg/kg; summary of the method: as §2
Rattus norvegicus [40] = assay: Hypolipidemic activity was determined in male rats, cholesterol was determined in high-density lipoproteins at 30 mg/kg; assay type: functional, organism-based; design: dose 30 mg/kg; summary of the method: as §2
Rattus norvegicus [41] = assay: Hypolipidemic activity was determined in male rats, cholesterol was determined in low-density lipoproteins at 100 mg/kg; assay type: functional, organism-based; design: dose 100 mg/kg; summary of the method: as §2
Rattus norvegicus [42] = species: Rattus norvegicus; conditions: 30 mg/kg
Rattus norvegicus [43] = assay: Hypolipidemic activity was determined in male rats, and serum cholesterol level was determined at 100 mg/kg
Rattus norvegicus [44] = assay: Hypolipidemic activity was determined in male rats, and low-density lipoprotein level was determined at 30 mg/kg

Question: With `CO[C@H]1/C=C/O[C@@]2(C)Oc3c(C)c(O)c4c(O)c(c(/C=N/N5CCN(C)CC5)c(O)c4c3C2=O)NC(=O)/C(C)=C\C=C\[C@H](C)[C@H](O)[C@@H](C)[C@@H](O)[C@@H](C)[C@H](OC(C)=O)[C@@H]1C` [RIFAMPIN] as the compound, how does the Activity (Rattus norvegicus [1]) read?
Answer: -30%

Question: And the Activity (Rattus norvegicus [2])?
Answer: -27%

Question: What about the Activity (Rattus norvegicus [3]) of the same compound?
Answer: -31%

Question: What about the MIC (Staphylococcus aureus) of the same compound?
Answer: 0.003 µg/mL (≈ 0.00365 µM)

Question: Which results are given for `COC1/C=C/OC2(C)Oc3c(C)c(O)c4c(O)c(c(N5CCN(Cc6c(C)cc(C)cc6C)CC5)c(O)c4c3C2=O)NC(=O)/C(C)=C\C=C\C(C)C(O)C(C)C(O)C(C)C(OC(C)=O)C1C` (stereo unspecified)?
Answer: Activity (Rattus norvegicus [4]): -35%; Activity (Rattus norvegicus [5]): -63%; Activity (Rattus norvegicus [6]): -38%; Activity (Rattus norvegicus [7]): -58%; Activity (Rattus norvegicus [8]): -43%; Activity (Rattus norvegicus [9]): -79%; IC50 [10]: 0.3 µg/mL (≈ 0.328 µM); Serum HDL-cholesterol (Rattus norvegicus [11]): -30%; Serum HDL-cholesterol (Rattus norvegicus [12]): -7%; Serum HDL-cholesterol (Rattus norvegicus [13]): -72%; Serum HDL-cholesterol (Rattus norvegicus [14]): -8%; Serum HDL-cholesterol (Rattus norvegicus [15]): -14%; Serum HDL-cholesterol (Rattus norvegicus [16]): -69%; Serum cholesterol (Rattus norvegicus [17]): -30%; Serum cholesterol (Rattus norvegicus [18]): -8%; Serum cholesterol (Rattus norvegicus [19]): -65%; Serum cholesterol (Rattus norvegicus [20]): 0%; Serum cholesterol (Rattus norvegicus [21]): -42%; Serum cholesterol (Rattus norvegicus [22]): -11%; Serum cholesterol (Rattus norvegicus [23]): -72%; Serum LDL-cholesterol (Rattus norvegicus [24]): -42%; Serum LDL-cholesterol (Rattus norvegicus [25]): -29%; Serum LDL-cholesterol (Rattus norvegicus [26]): -68%; Serum LDL-cholesterol (Rattus norvegicus [27]): -11%; Serum LDL-cholesterol (Rattus norvegicus [28]): -53%; Serum LDL-cholesterol (Rattus norvegicus [29]): -28%; Serum LDL-cholesterol (Rattus norvegicus [30]): -64%; Serum triglyceride (Rattus norvegicus [31]): -3%; Serum triglyceride (Rattus norvegicus [32]): -50%; Serum triglyceride (Rattus norvegicus [33]): -17%; Serum triglyceride (Rattus norvegicus [34]): 8%; Serum triglyceride (Rattus norvegicus [35]): -55%; Serum triglyceride (Rattus norvegicus [36]): 11%; Serum triglyceride (Rattus norvegicus [37]): -18%; MIC (Staphylococcus aureus): 0.01 µg/mL (≈ 0.0109 µM); Serum HDL-cholesterol (Rattus norvegicus [38]): -46%

Question: With `O=C(O)c1cccnc1` as the compound, how does the Serum HDL-cholesterol (Rattus norvegicus [39]) read?
Answer: -13%

Question: And the Serum HDL-cholesterol (Rattus norvegicus [40])?
Answer: -1%

Question: And the Serum LDL-cholesterol (Rattus norvegicus [41])?
Answer: -52%

Question: And the Serum cholesterol (Rattus norvegicus [42])?
Answer: -6%

Question: And the Serum cholesterol (Rattus norvegicus [43])?
Answer: -10%

Question: And the Serum LDL-cholesterol (Rattus norvegicus [44])?
Answer: -32%
